Test results as given in ChEMBL document CHEMBL2311448, “Enantioselective synthesis of derivatives and structure-activity relationship study in the development of NA255 as a novel host-targeting anti-HCV agent” (Bioorg Med Chem Lett, 2013).

Experiments:
Hepatitis C virus = assay: Antiviral activity against HCV infected in human hepatoma cells assessed as inhibition of viral replication; format: functional, organism-based, Hepacivirus hominis
[1] = Cytotoxicity against human Hepatoma cells; format: cell-based
[2] = AUC in Sprague-Dawley rat liver at 10 mg/kg, sc; format: ADME, organism-based; parameters: dose 10 mg/kg, route subcutaneous
How it was run: (§1)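 Male Sprague–Dawley rats got a single subcutaneous dose of 10 mg/kg (n = 2) in 10% PEG300–10% HPCD in water. Plasma and liver concentrations were measured over time after dosing. Footnotes mark concentrations taken at 0.5 h and at 2 h postdosing. One compound was given as its tri-sodium salt.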

[3] = Mean residence time in Sprague-Dawley rat liver at 10 mg/kg, sc; format: ADME, organism-based; parameters: dose 10 mg/kg, route subcutaneous; how it was run: as §1
[4] = AUC in Sprague-Dawley rat plasma at 10 mg/kg, sc; format: ADME, organism-based; parameters: dose 10 mg/kg, route subcutaneous; how it was run: as §1
[5] = Half life in Sprague-Dawley rat liver at 10 mg/kg, sc; format: ADME, organism-based; parameters: dose 10 mg/kg, route subcutaneous; how it was run: as §1
[6] = Half life in Sprague-Dawley rat plasma at 10 mg/kg, sc; format: ADME, organism-based; parameters: dose 10 mg/kg, route subcutaneous; how it was run: as §1
[7] = Cmax in Sprague-Dawley rat plasma at 10 mg/kg, sc at 0.5 hrs; format: ADME, organism-based; parameters: dose 10 mg/kg, route subcutaneous; how it was run: as §1
[8] = Mean residence time in Sprague-Dawley rat plasma at 10 mg/kg, sc; format: ADME, organism-based; parameters: dose 10 mg/kg, route subcutaneous; how it was run: as §1
[9] = Cmax in Sprague-Dawley rat liver at 10 mg/kg, sc at 2 hrs; format: ADME, organism-based; parameters: dose 10 mg/kg, route subcutaneous; how it was run: as §1

Row | Compound | IC50 (Hepatitis C virus) [µM] | CC50 [1] [µM] | further results
1 | C=CCCCCCC(=O)CCCCCC/C=C/[C@H](C(=O)N[C@@H](Cc1ccc(OCCC(C)C)cc1)C(=O)O)[C@@](O)(CC(=O)O)C(=O)O | 0.0061 | > 1 | 
2 | CCCCCCCCC(=O)CCCCCC/C=C/[C@H](C(=O)N[C@@H](Cc1ccc(OCCC(C)C)cc1)C(=O)O)[C@@](O)(CC(=O)O)C(=O)O | 0.0069 | > 50 | 
3 | CC#CCOc1ccc(C[C@H](NC(=O)[C@@H](/C=C/CCCCCCC(=O)CCCCCCC)[C@@](O)(CC(=O)[O-])C(=O)[O-])C(=O)[O-])cc1.[Na+].[Na+].[Na+] |  |  | AUC [2]: 49600 ng·h/mL; MRT [3]: 7.3 h; AUC [4]: 3050 ng·h/mL; half-life [5]: 4.75 h; half-life [6]: 3.99 h; Cmax [7]: 604 ng/mL; MRT [8]: 5.48 h; Cmax [9]: 7100 ng/mL
4 | CCCCCCCC(=O)CCCCCC/C=C/[C@H](C(=O)N[C@@H](Cc1ccc(OCCCC)cc1)C(=O)O)[C@@](O)(CC(=O)O)C(=O)O | 0.0012 | > 5 | 
5 | CC(C)CCOc1ccc(C[C@H](NC(=O)[C@@H](/C=C/CCCCCCC(=O)Cc2ccccn2)[C@@](O)(CC(=O)O)C(=O)O)C(=O)O)cc1 | > 1 | > 1 | 
6 | CCCCCCCC(=O)CCCCCC/C=C/[C@H](C(=O)N[C@@H](Cc1ccc(OCCC(C)C)cc1)C(=O)O)[C@@](O)(CC(=O)O)C(=O)O | 0.0014 | > 5 | 
7 | CCCCCCCC(=O)CCCCCCCC[C@H](C(=O)N[C@@H](Cc1ccc(OCCC(C)C)cc1)C(=O)O)[C@@](O)(CC(=O)O)C(=O)O | 0.15 | > 5 | 
8 | CCCCCCCC(=O)CCCCCC/C=C/[C@H](C(=O)N[C@@H](Cc1ccc(OCc2ccccc2)cc1)C(=O)[O-])[C@@](O)(CC(=O)[O-])C(=O)[O-].[Na+].[Na+].[Na+] |  |  | AUC [2]: 100000 ng·h/mL; MRT [3]: 17 h; AUC [4]: 2690 ng·h/mL; half-life [5]: 27.3 h; half-life [6]: 9.81 h; Cmax [7]: 209 ng/mL; MRT [8]: 13.6 h; Cmax [9]: 6590 ng/mL
9 | CCCCCCCC(=O)CCCCCC/C=C/[C@H](C(=O)N[C@@H](Cc1ccc(OCC=C(C)C)cc1)C(=O)O)[C@@](O)(CC(=O)O)C(=O)O |  | > 5 | 
10 | CCCCCCCC(=O)CCCCCC/C=C/[C@H](C(=O)N[C@@H](Cc1ccc(OCCC)cc1)C(=O)O)[C@@](O)(CC(=O)O)C(=O)O | 0.0026 | > 5 | 
11 | CCCCCCCC(=O)CCCCCC/C=C/[C@H](C(=O)N[C@@H](Cc1ccc(-c2cccc(OC)c2)cc1)C(=O)[O-])[C@@](O)(CC(=O)[O-])C(=O)[O-].[Na+].[Na+].[Na+] |  |  | AUC [2]: 82900 ng·h/mL; MRT [3]: 16.1 h; AUC [4]: 2590 ng·h/mL; half-life [5]: 21.3 h; half-life [6]: 14.8 h; Cmax [7]: 351 ng/mL; MRT [8]: 12.9 h; Cmax [9]: 5920 ng/mL
12 | CC(C)CCOc1ccc(C[C@H](NC(=O)[C@@H](/C=C/CCCCCCC(=O)CCc2ccccc2)[C@@](O)(CC(=O)O)C(=O)O)C(=O)O)cc1 | 0.29 | > 1 | 
13 | CCCCCCCC(=O)CCCCCC/C=C/[C@H](C(=O)N[C@@H](Cc1ccc(Oc2ccccc2)cc1)C(=O)O)[C@@](O)(CC(=O)O)C(=O)O | 0.0019 | > 5 | 
14 | CCCCCCCCCCCCCC/C=C/[C@H](C(=O)NC(Cc1ccc(OCC=C(C)C)cc1)C(=O)O)[C@@](O)(CC(=O)O)C(=O)O (some centres undefined) | 0.155 | > 50 | 
15 | CCCCCCCCCC(=O)CCCC/C=C/[C@H](C(=O)N[C@@H](Cc1ccc(OCCC(C)C)cc1)C(=O)O)[C@@](O)(CC(=O)O)C(=O)O | 0.0051 | > 1 | 
16 | CC(C)CCOc1ccc(C[C@H](NC(=O)[C@@H](/C=C/CCCCCCC(=O)CCC2CCCCC2)[C@@](O)(CC(=O)O)C(=O)O)C(=O)O)cc1 | 0.032 | > 1 | 
17 | CCCCCCCC(=O)CCCCCC/C=C/[C@H](C(=O)N[C@@H](Cc1ccc(OCCCC(C)C)cc1)C(=O)O)[C@@](O)(CC(=O)O)C(=O)O | 0.012 | > 1 | 
18 | CCCCCCCC(=O)CCCCCC/C=C/[C@H](C(=O)N[C@@H](Cc1ccc(OCc2ccccc2)cc1)C(=O)O)[C@@](O)(CC(=O)O)C(=O)O | 0.00032 | > 5 | 
19 | CCCC(=O)CCCCCC/C=C/[C@H](C(=O)N[C@@H](Cc1ccc(OCCC(C)C)cc1)C(=O)O)[C@@](O)(CC(=O)O)C(=O)O | 0.8 | > 5 | 
20 | CCCCCCCC(=O)CCCCCC/C=C/[C@H](C(=O)N[C@@H](CC1CCCCC1)C(=O)O)[C@@](O)(CC(=O)O)C(=O)O | > 5 | > 5 | 
21 | CCCCCCCC(=O)CCCCCC/C=C/[C@H](C(=O)N[C@@H](Cc1ccc(OC)cc1)C(=O)O)[C@@](O)(CC(=O)O)C(=O)O | 0.0064 | > 5 | 

Second part, led by results:

Row | IC50 (Hepatitis C virus) [µM] | Compound | CC50 [1] [µM] | further results
22 | 0.014 | CCCCCCCC(=O)CCCCCC/C=C/[C@H](C(=O)N[C@@H](Cc1ccc2ccccc2c1)C(=O)O)[C@@](O)(CC(=O)O)C(=O)O | > 5 | 
23 | 0.01 | CCCCCCCC(=O)CCCCCC/C=C/[C@H](C(=O)N[C@@H](Cc1ccc(-c2cccnc2)cc1)C(=O)O)[C@@](O)(CC(=O)O)C(=O)O | > 1 | 
24 | 0.0014 | CCCCCC(=O)CCCCCCCC/C=C/[C@H](C(=O)N[C@@H](Cc1ccc(OCCC(C)C)cc1)C(=O)O)[C@@](O)(CC(=O)O)C(=O)O | > 1 | 
25 | > 1 | CCCCCCCC(=O)CCCCCC/C=C/[C@H](C(=O)N[C@@H](Cc1cccc2ccccc12)C(=O)O)[C@@](O)(CC(=O)O)C(=O)O | > 1 | 
26 | 0.0057 | CC(C)CCCCC(=O)CCCCCC/C=C/[C@H](C(=O)N[C@@H](Cc1ccc(OCCC(C)C)cc1)C(=O)O)[C@@](O)(CC(=O)O)C(=O)O | > 1 | 
27 | 0.0012 | CC#CCOc1ccc(C[C@H](NC(=O)[C@@H](/C=C/CCCCCCC(=O)CCCCCCC)[C@@](O)(CC(=O)O)C(=O)O)C(=O)O)cc1 | > 5 | 
28 | 0.49 | CCCCCCCC(=O)CCCCCC/C=C/[C@H](C(=O)N[C@@H](Cc1cccs1)C(=O)O)[C@@](O)(CC(=O)O)C(=O)O | > 1 | 
29 | 0.019 | CCCCCCC(=O)CCCCCC/C=C/[C@H](C(=O)N[C@@H](Cc1ccc(OCCC(C)C)cc1)C(=O)O)[C@@](O)(CC(=O)O)C(=O)O | > 1 | 
30 | 0.0016 | CCCCCCCC(=O)CCCCCC/C=C/[C@H](C(=O)N[C@@H](Cc1ccc(-c2ccccc2)cc1)C(=O)O)[C@@](O)(CC(=O)O)C(=O)O | > 5 | 
31 | > 5 | CCCCCCCC(=O)CCCCCC/C=C/[C@H](C(=O)N[C@H](Cc1ccc(OCCC(C)C)cc1)C(=O)O)[C@@](O)(CC(=O)O)C(=O)O | > 5 | 
32 | 0.017 | CCCCCCCC(=O)CCCCCC/C=C/[C@H](C(=O)N[C@@H](Cc1ccccc1)C(=O)O)[C@@](O)(CC(=O)O)C(=O)O | 13.9 | 
33 | 0.0026 | CCCCCCCC(=O)CCCCCC/C=C/[C@H](C(=O)N[C@@H](Cc1ccc(-c2cccc(OC)c2)cc1)C(=O)O)[C@@](O)(CC(=O)O)C(=O)O | > 1 | 
34 | 0.025 | CCCCCCCC(O)CCCCCC/C=C/[C@H](C(=O)N[C@@H](Cc1ccc(OCCC(C)C)cc1)C(=O)O)[C@@](O)(CC(=O)O)C(=O)O (mixture of isomers) | > 1 | 
35 | 1 | CCCCCCCC(=O)CCCCCC/C=C/[C@H](C(=O)NCCc1ccc(OCCC(C)C)cc1)[C@@](O)(CC(=O)O)C(=O)O | > 5 | 
36 | 0.038 | CCCCCCCC(=O)CCCCCC/C=C/[C@H](C(=O)N[C@@H](Cc1ccc(OCCCN)cc1)C(=O)O)[C@@](O)(CC(=O)O)C(=O)O | > 1 | 
